Rows were chosen to be rich in hits. Some 5.1% of all compounds tested hit in one or more screens of this group.
STAT1 act-1 – increases IFN-gamma driven STAT1 reporter signal; NIH 3T3 STAT1-luciferase reporter, luminescence; 100% = IFN-gamma alone, no compound; 200,000 tested, 2.6% active; AID 932; activation (% of control), % at 5.5 µM;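 active means activation above the screen-wide mean activation plus 3 SD, cut at about 130% in these data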;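 further: raw ratio to IFN-gamma control signal so 100% means no change and 0% no light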
STAT3 act-1 – activators of IL-6 induced STAT3 signaling; U3A cells, IL-6 STAT3-luciferase reporter, luminescence; 100% = signal with IL-6 EC80 alone; activation (% of control), % at 5.6 µM; 190,000 tested, 0.91% active; AID 871;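 active means activation above the screen-wide mean of compound activation plus 3 SD, cut at about 130% in these data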;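 further: 0% = background luminescence of wells with medium and substrate only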
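Test system: human U3A cells carrying STAT3-luciferase construct; control set: IL-6-only wells as 100% reference; timing: compound pre-incubation 1 h before IL-6, then 6 h stimulation at 37 °C; also added: IL-6 stimulus at 33 ng/mL final; evaluation: % activation versus median of IL-6-stimulated wells; detection: reporter luminescence signal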
STAT1 blocker – reduces IFN-gamma driven STAT1 reporter signal; NIH 3T3 STAT1-luciferase reporter, luminescence; inhibition, % at 5.5 µM; 200,000 tested, 0.35% active;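 active means inhibition above a set limit, the mean inhibition across all tested compounds plus 3 SD, cut at about 34% in these data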;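 further: 0% = IFN-gamma with DMSO and 100% = IFN-gamma with 300 µM nifuroxazide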
APP 5'UTR act – activates APP 5'UTR luciferase reporter | AID 1276 | SH-SY5Y APP 5'UTR luciferase reporter, luminescence; zero percent = DMSO vehicle wells | activation, % at 2 µM | 190,000 tested, 1% active;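 active means activation above a set limit, based on mean plus 3 SD of controls, cut at about 140% in these data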
NF-kB neuron act – compounds increasing NF-kB expression in human neuronal cells | NF-kB reporter expression; stronger effect = higher value | fold change at 12.5 µM | 190,000 tested, 1.6% active; in the data active means fold change above about 3.3
STAT3 blocker – reduces IL-6 driven STAT3 reporter signal. inhibition, % at 5.5 µM. AID 862. U3A cells, IL-6 STAT3-luciferase reporter, luminescence; host cell line lacks STAT1. 190,000 tested, 0.89% active;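 active means inhibition above the mean inhibition across all screened compounds plus 3 SD, cut at about 44% in these data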;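 further: 0% = DMSO only wells and 100% = 100 µM nifuroxazide control wells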
STAT3 act-2 – confirmation of STAT3 signaling activators | U3A STAT3-luciferase reporter, IL-6 potentiation, luminescence; U3A cells lack STAT1; 100 means same as IL-6 alone | potentiation (% of control), % at 5.7 µM | shares compounds with STAT3 act-1 | AID 1267 | 1,200 tested, 64% active;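 active means percent activation of the STAT3 luciferase reporter above a set limit taken from the earlier primary screen, cut at about 130% in these data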;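 further: 0% = background signal of medium plus substrate and 100% = median of IL-6 with DMSO wells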
NFkB act STAT3ct – counter-screen for STAT3 activators: NF-kappaB activation; shares compounds with STAT3 act-1; human cells, NF-kappaB reporter activation; activation (% of control), % at 5.7 µM; 1,200 tested, 11% active; AID 1309; in the data active means activation above about 120%;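 further: reporter induced by TNF-alpha stimulation; 100% = median of stimulated DMSO wells and 0% = no signal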
STAT1 act-2 – STAT1 activation in STAT3 activator counter-screen; AID 1318; activation (% of control), % at 5.7 µM; shares compounds with STAT3 act-1; NIH 3T3 STAT1-luciferase reporter, IFN-gamma, luminescence; 1,200 tested, 13% active;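 active means activation above the solvent-only control well mean plus 3 SD, set per screening run, cut at about 120% in these data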;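 further: 100% = IFN-gamma with DMSO median signal so 100% means no change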
* marks the source's active call; other numbers are inactive results; i = inactive; nt = no result shown.

SMILES	STAT1 act-1	STAT3 act-1	STAT1 blocker	APP 5'UTR act	NF-kB neuron act	STAT3 blocker	STAT3 act-2	NFkB act STAT3ct	STAT1 act-2
Cc1cccc(C(=O)Nc2ccc(N3CCN(S(C)(=O)=O)CC3)cc2)c1	128	111	-30	44	1.4	-6	nt	nt	nt
O=C(Nc1nnc(CC(=O)N2CCOCC2)s1)c1cccs1	96	147*	1	-6	1.2	-53	98	106	106
Cn1c(C(C#N)C(=O)c2ccco2)nc2ccccc21 (stereo unspecified)	113	136*	-12	27	1.8	-35	136*	111	124*
CN(Cc1ccccc1)C(=S)Nc1ccc2nc3n(c(=O)c2c1)CCCCC3	98	93	-1	5	1.1	11	nt	nt	nt
CCn1c(C)c(/C=N/Nc2nc3ccccc3s2)c2ccccc21	117	136*	-19	48	1.3	-45	132	104	114
COC(=O)c1cccc(C(=O)Nc2ccc(C)cc2Br)n1	93	141*	8	16	1.4	-42	130	109	103
CC1Cc2ccccc2N1Cc1cc(=O)n2ccsc2n1 (stereo unspecified)	99	146*	1	1	0.91	-44	152*	101	99
O=C(Nc1cc2c(ccc3ccccc32)oc1=O)C1CCCCC1	96	128	4	2	1.1	-29	nt	nt	nt
Cn1nc(-c2ccc(Cl)cc2)c2cc(C(=O)NCCCN3CCOCC3)sc21	101	155*	-1	-6	0.73	-63	134*	109	96
Cc1c(/C=N\NC(=O)C2COc3ccccc3O2)c2ccccc2n1C (stereo unspecified)	95	139*	6	-91	3.2	-53	98	111	107
COc1cc(/C=C2\SC(N)=NC2=O)ccc1OCC(=O)Nc1ccc(C)cc1	78	643*	24	12	1.4	i	435*	130*	85
COc1ccccc1CCc1nnc(CCC(=O)NC(C)Cc2cccs2)o1 (stereo unspecified)	104	101	-7	6	1.5	1	nt	nt	nt
CC(=O)c1ccc(NC(=O)N2C3CCC2CC(O)(c2cccnc2)C3)cc1 (stereo unspecified)	102	105	-5	-10	1.1	0	nt	nt	nt
CCOc1ccc(N2C(=O)CC(N(CCc3ccc(OC)cc3)C(=O)/C=C/C(=O)O)C2=O)cc1 (stereo unspecified)	106	102	-9	-7	1.1	-2	nt	nt	nt
O=C(Nc1ccc(N2CCCCC2)cc1)c1cccnc1Cl	112	95	-13	18	1.4	12	nt	nt	nt
O=C1C2CCCN2C(=O)N1CCCCN1CCN(CCO)CC1 (stereo unspecified)	107	99	-8	0	1.1	6	nt	nt	nt
O=C(c1cc2c(s1)CCCC2)N1CCN(S(=O)(=O)c2ccccc2C(F)(F)F)CC1	100	139*	0	-11	0.8	-50	116	108	102
Fc1ccccc1NC(=S)N(CCCN1CCOCC1)Cc1cccnc1	95	95	6	-8	1.1	6	nt	nt	nt
Cc1cc(C)c(O)c(N)c1	96	106	3	14	1	-3	nt	nt	nt
CCN(CC)c1ccc(NC(=O)c2cc(Cl)ccc2OC)cc1	95	162*	5	-3	0.8	-62	151*	112	99
COc1ccccc1NC(=O)C1=C(C)NC(=O)NC1c1ccccc1[N+](=O)[O-] (stereo unspecified)	88	144*	12	7	1	-44	138*	104	99
O=C(CCSCc1ccccc1Cl)NC1CCCCC1	114	104	-16	20	1.4	3	nt	nt	nt

Compound activity (PubChem)
